Our source for the IC50 and Activity values is ChEMBL document CHEMBL1150145, “Antioxidative and cytotoxic compounds extracted from the sap of Rhus succedanea” (J Nat Prod, 2002).

In brackets after ≈: the same amount, converted by molar mass. Activity calls are given as the source filed them. The calls are words filed in the database; no cut-off is given here.

The subject of one assay is HeLa. In words: Cytotoxicity against human HeLa cells after 72 hrs by acid phosphatase assay. It counts as functional, cell-based. A digest of the protocol:
(§1)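 Cells grown in DMEM with 10% FCS, penicillin and streptomycin at 37 °C, 5% CO2. Seeded at 2000 cells/well in 96-well plates and exposed to compound or left untreated for 72 h.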

Assay [1] is described as follows: Antioxidant activity assessed as inhibition of peroxide formation using iron/ascorbate system. Type of assay: functional. The method, boiled down:
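Linoleic acid (100 mg) emulsified with Tween 20 in 50 mM Tris pH 7.4. Emulsion mixed with iron/ascorbate (30 µM FeCl3, 200 µM ascorbic acid, made daily) and methanolic compound, giving ca. 0, 1, 4, 10 ppm final. Tubes held on ice, then 37 °C for 5 and 30 min. Conjugated diene hydroperoxide read at 234 nm after MeOH dilution. BHT 2000 ppm control. Triplicates.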

The test system of a further assay is HCT-116. In words: Cytotoxicity against human HCT116 cells after 72 hrs by acid phosphatase assay. Conditions: HCT-116, 72 h. Type of assay: functional, cell-based. A digest of the protocol:
as §1

The subject of a further assay is Huh-7. In words: Cytotoxicity against human HuH7 cells after 72 hrs by acid phosphatase assay. It counts as functional, cell-based. The note with it: Huh-7, 72 h. A digest of the protocol:
as §1

A further assay concerns C6. As to the kind of experiment: Cytotoxicity against rat C6 cells after 72 hrs by acid phosphatase assay. It counts as functional, cell-based. Conditions: C6, 72 h. A digest of the protocol:
as §1

The test system of another assay is LoVo. In words: Cytotoxicity against human LoVo cells after 72 hrs by acid phosphatase assay. Type of assay: functional, cell-based. A digest of the protocol: as §1

The term IC50 denotes the midpoint of a concentration-inhibition curve. A high value points to a need for much substance. With `C/C=C/C=C/C/C=C\CCCCCCCCCc1cc(O)ccc1O`, the 50% inhibitory concentration (IC50) in the assay with HeLa worked out at 2.8 µg/mL (≈ 8.17 µM); with HCT-116 it was 2 µg/mL (≈ 5.84 µM); in the assay with Huh-7 it was 3.9 µg/mL (≈ 11.4 µM); with C6 it was 0.9 µg/mL (≈ 2.63 µM); in the assay on LoVo, 4.5 µg/mL (≈ 13.1 µM). Further, in assay [1], the outcome was Active.
For `CCC/C=C/C/C=C\CCCCCCCCCc1cc(O)ccc1O`, the 50% inhibitory concentration (IC50) stood at 4.6 µg/mL (≈ 13.4 µM) in the assay with HeLa; 3.5 µg/mL (≈ 10.2 µM) in the assay on HCT-116; 6 µg/mL (≈ 17.4 µM) with Huh-7; 1 µg/mL (≈ 2.9 µM) in the assay with C6; 5.6 µg/mL (≈ 16.3 µM) in the assay with LoVo. In addition, the result in assay [1] was Active.
Consider `CCCCCC/C=C\CCCCCCCCCc1cc(O)ccc1O`, for which the half-maximal inhibitory concentration (IC50) with HeLa stood at 4.7 µg/mL (≈ 13.6 µM); in the assay with HCT-116, 3.4 µg/mL (≈ 9.81 µM); with Huh-7 it was 6.4 µg/mL (≈ 18.5 µM); in the assay on C6 it was 1.1 µg/mL (≈ 3.17 µM); in the assay with LoVo, 2.9 µg/mL (≈ 8.37 µM). In addition, in assay [1], the result was Active.
